The source of these data is ChEMBL document CHEMBL1158088, “Bioactive triterpene glycosides from the sea cucumber Holothuria fuscocinerea” (J Nat Prod, 2006).

The subject of one test is HL-60. As to the kind of experiment: Cytotoxicity against human HL-60 cells after 72 hrs by MTT assay. The test is classed as functional, cell-based. As to conditions: HL-60, 72 h. The essentials:
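HL-60 human leukemia cells exposed to glycosides for 72 h; viability read by MTT colorimetric assay in 96-well microplates. Dose–response curves plotted; IC50 = concentration giving 50% reduction of absorption versus control cells. Three independent experiments, each concentration in triplicate wells; mean ± SD. 10-Hydroxycamptothecine as positive control.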

The next test relates to Bel-7402. Kind of test: Cytotoxicity against human Bel-7402 cells after 72 hrs by sulforhodamine B assay. In kind it is functional, cell-based. As to conditions: Bel-7402, 72 h. In a few lines: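 BEL-7402 human hepatoma cells treated 72 h; cell protein measured by sulforhodamine B assay. IC50 taken from dose–response curves as concentration causing 50% drop in absorption relative to control cells. Means ± SD of three independent experiments, triplicate wells per concentration. 10-Hydroxycamptothecine served as positive control.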
(In SRB staining, fixed cells bind dye roughly in proportion to their protein.)

pIC50: −log10 of the molar value.

In the case of `CO[C@@H]1[C@@H](O)[C@H](O[C@@H]2[C@@H](O)[C@H](O[C@H]3[C@H](O)[C@@H](O)[C@H](O[C@H]4[C@H](O[C@H]5CC[C@]6(C)C7=C[C@H](O)[C@@]89C(=O)O[C@@](C)(C%10CCC(C)(C)O%10)[C@@]8(O)CC[C@@]9(C)[C@@H]7CC[C@H]6C5(C)C)OC[C@@H](OS(=O)(=O)O)[C@@H]4O)O[C@@H]3C)O[C@H](CO)[C@H]2O)O[C@H](CO)[C@H]1O` (some centres not stated) [HOLOTHURIN A], the pIC50 is 5.35 with HL-60 and 6.12 in the test on Bel-7402.
Taken in the same sequence, the figures for `CO[C@@H]1[C@@H](O)[C@H](O[C@@H]2[C@@H](O)[C@H](O[C@H]3[C@H](O)[C@@H](O)[C@H](O[C@H]4[C@H](O[C@H]5CC[C@]6(C)C7=C[C@H](O)[C@@]89C(=O)O[C@@](C)(C%10CCC(C)(C)O%10)[C@H]8CC[C@@]9(C)[C@@H]7CC[C@H]6C5(C)C)OC[C@@H](OS(=O)(=O)O)[C@@H]4O)O[C@@H]3C)O[C@H](CO)[C@H]2O)O[C@H](CO)[C@H]1O` (some centres not stated) [FUSCOCINEROSIDE C] were 6.06 and 6.24.
With `CO[C@@H]1[C@@H](O)[C@H](O[C@@H]2[C@@H](O)[C@H](O[C@H]3[C@H](O)[C@@H](O)[C@H](O[C@H]4[C@H](O[C@H]5CC[C@]6(C)C7=C[C@H](O)[C@@]89C(=O)O[C@@](C)(CCCC(C)C)[C@H]8CC[C@@]9(C)[C@@H]7CC[C@H]6C5(C)C)OC[C@@H](OS(=O)(=O)O)[C@@H]4O)O[C@@H]3C)O[C@H](CO)[C@H]2O)O[C@H](CO)[C@H]1O` [PERVICOSIDE C], the negative logarithm of the IC50 (pIC50) in the test with HL-60 was 5.35; with Bel-7402, 6.18.
In the case of `CO[C@@H]1[C@@H](O)[C@H](O[C@@H]2[C@@H](O)[C@H](O[C@H]3[C@H](O)[C@@H](O)[C@H](O[C@H]4[C@H](O[C@H]5CC[C@]6(C)C7=C[C@H](O)[C@@]89C(=O)O[C@@](C)(C(=O)CCC(C)C)[C@H]8CC[C@@]9(C)[C@@H]7CC[C@H]6C5(C)C)OC[C@@H](OS(=O)(=O)O)[C@@H]4O)O[C@@H]3C)O[C@H](CO)[C@H]2O)O[C@H](CO)[C@H]1O` [FUSCOCINEROSIDE B], the figures for the pIC50 in the test on HL-60 and in the test on Bel-7402 were 5.43 and 5.58, respectively.
Taken in the same sequence, the figures for `CC[C@@]1(O)C(=O)OCc2c1cc1n(c2=O)Cc2cc3cc(O)ccc3nc2-1` [HYDROXYCAMPTOTHECIN] were 6.39 and 6.55.
Regarding `CO[C@@H]1[C@@H](O)[C@H](O[C@@H]2[C@@H](O)[C@H](O[C@H]3[C@H](O)[C@@H](O)[C@H](O[C@H]4[C@H](O[C@H]5CC[C@]6(C)C7=C[C@H](O)[C@@]89C(=O)O[C@@](C)(C(=O)CCC(C)(C)OC(C)=O)[C@H]8CC[C@@]9(C)[C@@H]7CC[C@H]6C5(C)C)OC[C@@H](OS(=O)(=O)O)[C@@H]4O)O[C@@H]3C)O[C@H](CO)[C@H]2O)O[C@H](CO)[C@H]1O` [FUSCOCINEROSIDE A], the pIC50 in the test with HL-60 is 5.21; in the test on Bel-7402, 5.25.

For orientation: pIC50 means −log10 of the IC50, conventionally taken in molar units. The low end stands for a high IC50, the high end for a low IC50.
